# Assay results as given in ChEMBL document CHEMBL1131066, “2-Substituted aminopyrido[2,3-d]pyrimidin-7(8H)-ones. structure-activity relationships against selected tyrosine kinases and in vitro and in vivo anticancer activity” (J Med Chem, 1998).
# Experiments:
# SK-OV-3 [1] = test: Net reduction in tumor burden between first and last treatments of SK-OV-3 cell tumors in mice at 20.3 mg/kg peroral dose, days 20-34 administration; format: functional; conditions: route oral
# Method in brief: (§1)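 NCr nu/nu nude mice (18–22 g, 6–8 per group, randomized) had tumor fragments, kept by serial passage in nude mice, implanted in the right axilla on day 0. Mice were dosed by average cage weight on the listed days, over a range from toxic to ineffective doses. Vehicle was 50 mM sodium lactate pH 4.0 or 0.5% methyl cellulose suspension. Net log cell kill was taken between first and last treatments.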
# MCF7 [2] = test: Net reduction in tumor burden between first and last treatments of MCF-7 cell tumors in mice at 12 mg/kg peroral dose, days 1-15 administration; format: functional; conditions: route oral; method in brief: as §1
# HT-29 [3] = test: Net reduction in tumor burden between first and last treatments of HT-29 cell tumors in mice at 10.2 mg/kg peroral dose, days 15-29 administration; format: functional; conditions: route oral; method in brief: as §1
# SK-OV-3 [4] = test: Weight change of SK-OV-3 cell tumors in mice at 20.3 mg/kg peroral dose, days 20-34 administration; format: functional; conditions: route oral
# Method in brief: (§2)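 Nude mice (NCr nu/nu, 18–22 g, 6–8 per group) were randomized and implanted with serially passaged tumor fragments in the right axilla on day 0. Oral dosing was based on average cage weight, on the days stated, over a dose range from toxic to ineffective. Vehicle was 50 mM sodium lactate buffer, pH 4.0, or 0.5% methyl cellulose suspension. Host weight change is reported as maximum treatment-related loss.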
# C6 [5] = test: Net reduction in tumor burden between first and last treatments of C6 glioma cell tumors in mice at 5 mg/kg peroral dose, days 1-15 administration; format: functional; conditions: route oral; method in brief: as §1
# NIH3T3/PDGF = test: Weight change of NIH3T3/PDGF cell tumors in mice at 9.5 mg/kg peroral dose, days 1-15 administration; conditions: route oral
# NIH3T3 [6] = test: Growth of NIH3T3 cell colonies in soft agar with discontinued treatment; format: functional, cell-based; conditions: Mus musculus
# Method in brief: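 PDGF-B-transfected NIH3T3 (NIH3T3/PDGF) cells exposed 3 days to a concentration series, washed free of inhibitor, plated in drug-free soft agar; colonies stained and counted after two weeks. IC50; mean of two experiments, each in duplicate.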
# MCF7 [7] = test: Difference in days for treated (T) and control (C) MCF-7 cell tumors to reach 750 mg in mice at 12 mg/kg peroral dose, days 1-15 administration; format: functional; conditions: route oral
# Method in brief: (§3)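 Nude mice (NCr nu/nu), 18–22 g, 6–8 per group, randomized and implanted with serially passaged tumor fragments in the right axilla on day 0. Dosed by average cage weight. Vehicle was 50 mM sodium lactate buffer, pH 4.0, or a 0.5% methyl cellulose suspension for one compound. Cisplatin was given in saline. T − C is the difference in days for treated and control tumors to reach 750 mg.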
# HT-29 [8] = test: Difference in days for treated (T) and control (C) HT-29 cell tumors to reach 750 mg in mice at 10.2 mg/kg peroral dose, days 15-29 administration; format: functional; conditions: route oral; method in brief: as §3
# A-431 [9] = test: Net reduction in tumor burden between first and last treatments in A431 cell tumors in mice at 20 mg/kg peroral dose, days 7-21 administration; format: functional; conditions: route oral; method in brief: as §1
# C6 [10] = test: Net reduction in tumor burden between first and last treatments of C6 glioma cell tumors in mice at 10 mg/kg peroral dose, days 1-15 administration; format: functional; conditions: route oral; method in brief: as §1
# C6 [11] = test: Weight change of C6 glioma tumor cells in mice at 5 mg/kg peroral dose, days 1-15 administration; format: functional, Mus musculus; conditions: route oral
# Method in brief: (§4)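 Tumor-bearing nude mice (NCr nu/nu, 18–22 g, 6–8 per group) were implanted in the right axilla with tumor fragments on day 0 and dosed by average cage weight. Vehicle was 50 mM sodium lactate pH 4.0, or 0.5% methyl cellulose suspension; cisplatin was given in saline. Host body weight change is given as the maximum treatment-related weight loss.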
# C6 [12] = test: Weight change of C6 glioma cell tumor in mice at 10 mg/kg peroral dose, days 1-15 administration; format: functional, organism-based; design: dose 10 mg/kg; method in brief: as §4
# COLO 205 [13] = test: Difference in days for treated (T) and control (C) COLO 205 cell tumors to reach 750 mg in mice at 10 mg/kg peroral dose, days 14-28 administration; format: functional; conditions: route oral; method in brief: as §3
# C6 [14] = test: Inhibition of C6 cell proliferation in sulforhodamine B assay; format: functional, cell-based, Rattus norvegicus; conditions: Rattus norvegicus, C6
# Method in brief: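 C6 rat glioma cells (F10 Ham's, 15% horse serum, 2.5% fetal calf serum) seeded and allowed 24 h to attach, then given serial 2-fold compound dilutions; 4 d at 37 °C, 5% CO2; growth read by sulforhodamine B staining. IC50; mean of two experiments, each in triplicate.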
# Mus musculus [15] = test: Weight change of PDGF-transfected fibroblast cells in mice at 15 mg/kg peroral dose, days 1-15 administration; format: functional; conditions: route oral; method in brief: as §2
# HT-29 [16] = test: Weight change of HT-29 tumor cells in mice at 10.2 mg/kg peroral dose, days 15-29 administration; format: functional; conditions: route oral; method in brief: as §4
# C6 [17] = test: C6 cell growth in soft agar with continuous treatment; format: functional, cell-based, Rattus norvegicus; conditions: Rattus norvegicus, C6
# Method in brief: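 C6 rat glioma cells (F10 Ham's with 15% horse serum, 2.5% fetal calf serum) exposed 3 days to a concentration series, then plated in soft agar with compound still present at the same concentration; colonies stained and counted after two weeks. IC50; mean of two experiments, each in duplicate.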
# A-431 [18] = test: Difference in days for treated (T) and control (C) A431 cell tumors to reach 750 mg in mice at 20 mg/kg peroral dose, days 7-21 administration; format: functional; conditions: route oral; method in brief: as §3
# COLO 205 [19] = test: Weight change of COLO 205 tumor cells in mice at 10 mg/kg peroral dose, days 14-28 administration; format: functional; conditions: route oral; method in brief: as §4
# Mus musculus [20] = test: Net reduction in tumor burden between first and last treatments of PDGF-transfected fibroblast cells in mice at 15 mg/kg peroral dose, days 1-15 administration; format: functional; conditions: route oral; method in brief: as §1
# SK-OV-3 [21] = test: Difference in days for treated (T) and control (C) SK-OV-3 cell tumors to reach 750 mg in mice at 20.3 mg/kg peroral dose, days 20-34 administration; format: functional; conditions: route oral; method in brief: as §3
# C6 glioma = test: Difference in days for treated (T) and control (C) C6 glioma tumors to reach 750 mg in mice at 5 mg/kg peroral dose, days 1-15 administration; conditions: route oral
# C6 [22] = test: Difference in days for treated (T) and control (C) C6 glioma cell tumors to reach 750 mg in mice at 10 mg/kg peroral dose, days 1-15 administration; format: functional; conditions: route oral; method in brief: as §3
# NIH3T3 [23] = test: Growth of NIH3T3 cell colonies in soft agar with continuous treatment; format: functional, cell-based; conditions: Mus musculus
# Method in brief: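 Soft agar cloning used PDGF-B-transfected NIH3T3 (NIH3T3/PDGF) cells. Cells were exposed 3 days to a concentration series, then plated in soft agar with the matching compound concentration kept present. Colonies were stained and counted after two weeks. IC50; mean of two experiments, each in duplicate.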
# Mus musculus [24] = test: Difference in days for treated (T) and control (C) PDGF-transfected fibroblast tumors to reach 750 mg in mice at 9.5 mg/kg peroral dose, days 1-15 administration; conditions: route oral
# Mus musculus [25] = test: Difference in days for treated (T) and control (C) PDGF-transfected fibroblast tumors to reach 750 mg in mice at 15 mg/kg peroral dose, days 1-15 administration; format: functional; conditions: route oral; method in brief: as §3
# MCF7 [26] = test: Weight change of MCF-7 tumor cells in mice at 12 mg/kg peroral dose, days 1-15 administration; format: functional, organism-based; design: dose 12 mg/kg; method in brief: as §4
# COLO 205 [27] = test: Net reduction in tumor burden between first and last treatments of COLO 205 cell tumors in mice at 10 mg/kg peroral dose, days 14-28 administration; format: functional; conditions: route oral; method in brief: as §1
# A-431 [28] = test: Weight change of A431 cell tumor in mice at 20 mg/kg peroral dose, days 7-21 administration; format: functional; conditions: route oral; method in brief: as §4
# Mus musculus [29] = test: Net reduction in tumor burden between first and last treatments in PDGF-transfected fibroblast cells in mice at 9.5 mg/kg peroral dose, days 1-15 administration; conditions: route oral
compound,measurement,setting,value
CCN(CC)CCOc1ccc(Nc2ncc3cc(-c4c(Cl)cccc4Cl)c(=O)n(C)c3n2)cc1 [PD-0166285],Net cell kill,SK-OV-3 [1],-0.1 log10
same,Net cell kill,MCF7 [2],-0.6 log10
same,Net cell kill,HT-29 [3],-0.2 log10
same,Weight change,SK-OV-3 [4],-4 g
same,Net cell kill,C6 [5],-0.8 log10
same,Weight change,NIH3T3/PDGF,-4.1 g
same,IC50,NIH3T3 [6],10 nM
same,T-C,MCF7 [7],1.1 days
same,T-C,HT-29 [8],9.6 days
same,Net cell kill,A-431 [9],-0.5 log10
same,Net cell kill,C6 [10],-1 log10
same,Weight change,C6 [11],-0.1 g
same,Weight change,C6 [12],Weight gain
same,T-C,COLO 205 [13],0.6 days
same,IC50,C6 [14],340 nM
same,Weight change,Mus musculus [15],-0.4 g
same,Weight change,HT-29 [16],0 g
same,IC50,C6 [17],120 nM
same,T-C,A-431 [18],3.7 days
same,Weight change,COLO 205 [19],-4 g
same,Net cell kill,Mus musculus [20],-1.8 log10
same,T-C,SK-OV-3 [21],10.6 days
same,T-C,C6 glioma,0.3 days
same,T-C,C6 [22],0.4 days
same,IC50,NIH3T3 [23],1.1 nM
same,T-C,Mus musculus [24],3.3 days
same,T-C,Mus musculus [25],2.2 days
same,Weight change,MCF7 [26],Weight gain
same,Net cell kill,COLO 205 [27],-0.7 log10
same,Weight change,A-431 [28],-3.1 g
same,Net cell kill,Mus musculus [29],-1.6 log10
